According to ChEMBL document CHEMBL2434913 (Bioorg Med Chem Lett, 2013):

Tests used:
[1] = target: T1, Prostaglandin G/H synthase 2 (Mus musculus) (UniProt Q05769); experiment: Inhibition of purified mouse COX-2 assessed as inhibition of PGE2/PGD2 formation preincubated at 10 uM for 3 mins before arachidonic acid substrate addition measured after 30 seconds by LC-MS-MS method
T1 sequence (whole entry): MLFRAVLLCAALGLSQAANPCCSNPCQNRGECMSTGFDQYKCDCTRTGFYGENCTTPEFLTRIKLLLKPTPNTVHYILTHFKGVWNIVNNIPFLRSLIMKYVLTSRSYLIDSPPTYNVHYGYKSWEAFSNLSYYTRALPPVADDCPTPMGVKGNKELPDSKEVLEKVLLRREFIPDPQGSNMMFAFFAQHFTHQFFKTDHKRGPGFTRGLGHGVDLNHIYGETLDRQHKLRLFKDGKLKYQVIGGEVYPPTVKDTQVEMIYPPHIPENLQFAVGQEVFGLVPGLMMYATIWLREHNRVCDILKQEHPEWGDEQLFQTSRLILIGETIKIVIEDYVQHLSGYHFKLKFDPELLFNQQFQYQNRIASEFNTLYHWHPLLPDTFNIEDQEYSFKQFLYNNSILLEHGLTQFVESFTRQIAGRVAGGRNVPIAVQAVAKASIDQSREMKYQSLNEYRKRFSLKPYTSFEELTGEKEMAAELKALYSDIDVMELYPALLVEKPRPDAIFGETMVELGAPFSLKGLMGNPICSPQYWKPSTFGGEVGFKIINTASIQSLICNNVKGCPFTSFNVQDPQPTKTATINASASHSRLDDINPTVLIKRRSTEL
Summary of the method: (§1)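 Purified murine COX-2 (50 nM) preincubated 3 min with test agent at 10 µM in DMSO, alongside a solvent control. Then 2-AG or AA added at 5 µM, 37 °C, for 30 s. Read-out is percent inhibition of substrate oxygenation versus control. Mean ± SD, n = 6.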

[2] = target: T2, Prostaglandin G/H synthase 2 (Mus musculus, UniProt Q05769); experiment: Inhibition of purified mouse COX-2 assessed as inhibition of PGE2-G/PGD2-G formation preincubated for 3 mins before 2-AG substrate addition measured after 30 seconds by LC-MS-MS method
T2 sequence (Q05769 whole entry): T1 sequence (whole entry)

[3] = target: T1, Prostaglandin G/H synthase 2 (Mus musculus); experiment: Inhibition of purified mouse COX-2 assessed as inhibition of PGE2-G/PGD2-G formation preincubated at 10 uM for 3 mins before 2-AG substrate addition measured after 30 seconds by LC-MS-MS method; summary of the method: as §1
[4] = target: T2, Prostaglandin G/H synthase 2; experiment: Inhibition of purified mouse COX-2 assessed as inhibition of PGE2/PGD2 formation preincubated for 3 mins before arachidonic acid substrate addition measured after 30 seconds by LC-MS-MS method

| inhibition [1] | IC50 [2] | inhibition [3] | IC50 [4] | Compound |
| --- | --- | --- | --- | --- |
| 0% | 0.06 µM | – | – | Cc1ccc(Nc2ccccc2Cl)c(CC(=O)O)c1 |
| 10% | – | 0% | – | Cc1ccc(Nc2ccccc2)c(CC(=O)O)c1 |
| 0% | – | 0% | – | Cc1ccc(Nc2c(C)cccc2F)c(CC(=O)O)c1 |
| 0% | 1.8 µM | – | – | Cc1ccc(Nc2ccccc2F)c(CC(=O)O)c1 |
| 60% | 0.03 µM | – | 0.2 µM | Cc1ccc(Nc2c(Cl)cccc2Cl)c(CC(=O)O)c1 |
| 32% | 0.07 µM | – | – | Cc1ccc(Nc2c(Cl)cc(Cl)cc2Cl)c(CC(=O)O)c1 |
| 0% | 1 µM | – | – | Cc1ccc(Nc2c(F)cccc2F)c(CC(=O)O)c1 |

Second part, the compound before the results:

| Compound | inhibition [1] | IC50 [2] | inhibition [3] | IC50 [4] |
| --- | --- | --- | --- | --- |
| O=C(O)Cc1ccccc1Nc1c(Cl)cc(Br)cc1Cl | 55% | 0.06 µM | – | 0.14 µM |
| O=C(O)Cc1ccccc1Nc1c(F)cccc1Cl | – | 0.04 µM | – | – |
| O=C(O)Cc1ccccc1Nc1ccccc1Cl | – | 3.9 µM | – | – |
| O=C(O)Cc1ccccc1Nc1ccccc1F | 0% | – | 25% | – |
| Cc1cccc(F)c1Nc1ccccc1CC(=O)O | 0% | – | 15% | – |
| O=C(O)Cc1ccccc1Nc1c(F)cccc1F | – | 1.2 µM | – | – |
